From ChEMBL document CHEMBL2203146, “Search for anticonvulsant and analgesic active derivatives of dihydrofuran-2(3H)-one” (Bioorg Med Chem, 2012)
Active and inactive are the calls of the source.

Assays:
Mus musculus [1] = assay: Neurotoxicity in albino CF1 mouse assessed as minimal motor impairment at 300 mg/kg, ip after 4 hrs by rotorod test; type: toxicity, organism-based; parameters: dose 300 mg/kg, route intraperitoneal; conditions: in vivo
In short: (§1)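 Rotarod in male CF No. 1 mice after ip dosing (30, 100, 300 mg/kg; saline or 0.5% methylcellulose) at 15–240 min. Knurled plastic rod, 1-inch diameter, 6 rpm. Toxicity means failing to stay on for 1 min on three successive attempts. Recorded as toxic/tested.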

Rattus norvegicus [2] = assay: Anticonvulsant activity in Sprague-Dawley rat assessed as protection against maximal electroshock-induced seizures at 30 mg/kg, po after 0.5 hr; type: functional, organism-based; parameters: dose 30 mg/kg
In short: (§2)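 Male Sprague-Dawley rats (100–150 g), compound given orally at 30 mg/kg, dissolved in saline or suspended in 0.5% methylcellulose. Maximal electroshock seizures elicited with 60-cycle alternating current. Result recorded as number protected/number tested at each time point.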

Mus musculus [3] = assay: Anticonvulsant activity in albino CF1 mouse assessed as protection against maximal electroshock-induced seizures at 300 mg/kg, ip after 0.5 hr; type: functional, organism-based; parameters: dose 300 mg/kg
In short: (§3)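 Male albino CF No. 1 mice (18–25 g) dosed ip at 30, 100 and 300 mg/kg in saline or 0.5% methylcellulose, tested 15, 30, 60 and 240 min after dosing. Maximal electroshock seizures elicited with 60-cycle alternating current. Scored as animals protected/animals tested, small qualitative groups.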

Mus musculus [4] = assay: Neurotoxicity in albino CF1 mouse assessed as minimal motor impairment at 100 mg/kg, ip after 1 hr by rotorod test; type: toxicity, organism-based; parameters: dose 100 mg/kg, route intraperitoneal; conditions: in vivo; in short: as §1
Rattus norvegicus [5] = assay: Anticonvulsant activity in Sprague-Dawley rat assessed as protection against maximal electroshock-induced seizures at 30 mg/kg, po after 2 hrs; type: functional, organism-based; parameters: dose 30 mg/kg; in short: as §2
Rattus norvegicus [6] = assay: Neurotoxicity in Sprague-Dawley rat assessed as […] at 30 mg/kg, po after 1 hr […]; type: toxicity, organism-based; parameters: dose 30 mg/kg, route oral; conditions: in vivo
Mus musculus [7] = assay: Anticonvulsant activity in albino CF1 mouse assessed as protection against maximal electroshock-induced seizures at 100 mg/kg, ip after 4 hrs; type: functional, organism-based; parameters: dose 100 mg/kg; in short: as §3
Mus musculus [8] = assay: Anticonvulsant activity in albino CF1 mouse assessed as protection against maximal electroshock-induced seizures at 100 mg/kg, ip after 0.5 hr; type: functional, organism-based; parameters: dose 100 mg/kg; in short: as §3
Rattus norvegicus [9] = assay: Anticonvulsant activity in Sprague-Dawley rat assessed as protection against maximal electroshock-induced seizures at 30 mg/kg, po after 4 hrs; type: functional, organism-based; parameters: dose 30 mg/kg; in short: as §2
Rattus norvegicus [10] = assay: Anticonvulsant activity in Sprague-Dawley rat assessed as protection against maximal electroshock-induced seizures at 30 mg/kg, po after 0.25 hr; type: functional, organism-based; parameters: dose 30 mg/kg; in short: as §2
Rattus norvegicus [11] = assay: Neurotoxicity in Sprague-Dawley rat assessed as minimal motor impairment at 30 mg/kg, po after 4 hrs by rotorod test; type: toxicity, organism-based; parameters: dose 30 mg/kg, route oral; conditions: in vivo
Rattus norvegicus [12] = assay: Neurotoxicity in Sprague-Dawley rat assessed as […] at 30 mg/kg, po after 2 hrs […]; type: toxicity, organism-based; parameters: dose 30 mg/kg, route oral; conditions: in vivo
Mus musculus [13] = assay: Anticonvulsant activity in albino CF1 mouse assessed as protection against subcutaneous metrazol-induced seizures at 30 to 300 mg/kg, ip after 0.5 to 4 hrs; type: functional, organism-based
In short: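 CF No. 1 male mice dosed ip at 30, 100 or 300 mg/kg (saline or 0.5% methylcellulose), then given pentetrazole 85 mg/kg sc as 0.5% solution in posterior midline. Watched 30 min. Protection means no threshold seizure (single clonic spasm episode of at least 5 s). Expressed as protected/tested.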

Mus musculus [14] = assay: Neurotoxicity in albino CF1 mouse assessed as minimal motor impairment at 300 mg/kg, ip after 0.5 hr by rotorod test; type: toxicity, organism-based; parameters: dose 300 mg/kg, route intraperitoneal; conditions: in vivo; in short: as §1
Mus musculus [15] = assay: Anticonvulsant activity in albino CF1 mouse assessed as protection against maximal electroshock-induced seizures at 100 mg/kg, ip after 1 hr; type: functional, organism-based; parameters: dose 100 mg/kg; in short: as §3
Mus musculus [16] = assay: Neurotoxicity in albino CF1 mouse assessed as minimal motor impairment at 100 mg/kg, ip after 0.25 hr by rotorod test; type: toxicity, organism-based; parameters: dose 100 mg/kg, route intraperitoneal; conditions: in vivo; in short: as §1
Mus musculus [17] = assay: Anticonvulsant activity in albino CF1 mouse assessed as protection against maximal electroshock-induced seizures at 300 mg/kg, ip after 4 hrs; type: functional, organism-based; parameters: dose 300 mg/kg; in short: as §3
Mus musculus [18] = assay: Anticonvulsant activity in albino CF1 mouse assessed as protection against maximal electroshock-induced seizures at 100 mg/kg, ip after 0.25 hr; type: functional, organism-based; parameters: dose 100 mg/kg; in short: as §3
Rattus norvegicus [19] = assay: Anticonvulsant activity in Sprague-Dawley rat assessed as protection against maximal electroshock-induced seizures at 30 mg/kg, po after 1 hr; type: functional, organism-based; parameters: dose 30 mg/kg; in short: as §2
Rattus norvegicus [20] = assay: Neurotoxicity in Sprague-Dawley rat assessed as […] at 30 mg/kg, po after 0.25 hr […]; type: toxicity, organism-based; parameters: dose 30 mg/kg, route oral; conditions: in vivo
Mus musculus [21] = assay: Neurotoxicity in albino CF1 mouse assessed as minimal motor impairment at 100 mg/kg, ip after 4 hrs by rotorod test; type: toxicity, organism-based; parameters: dose 100 mg/kg, route intraperitoneal; conditions: in vivo; in short: as §1
Mus musculus [22] = assay: Neurotoxicity in albino CF1 mouse assessed as minimal motor impairment at 100 mg/kg, ip after 0.5 hr by rotorod test; type: toxicity, organism-based; parameters: dose 100 mg/kg, route intraperitoneal; conditions: in vivo; in short: as §1
Rattus norvegicus [23] = assay: Neurotoxicity in Sprague-Dawley rat assessed as minimal motor impairment at 30 mg/kg, po after 0.5 hr by rotorod test; type: toxicity, organism-based; parameters: dose 30 mg/kg, route oral; conditions: in vivo
Mus musculus [24] = assay: Anticonvulsant activity in albino CF1 mouse assessed as protection against 6 Hz psychomotor seizure at 100 mg/kg, ip after 1 hr by minimal clonic seizure test; type: functional, organism-based; parameters: dose 100 mg/kg
In short: (§4)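 Male albino CF No. 1 mice, 18–25 g. Compound dissolved in saline or suspended in 0.5% methylcellulose and given ip beforehand. Corneal stimulation with 0.2 ms monopolar rectangular pulses at 6 Hz for 3 s from a constant-current device. Mice restrained during stimulation, then released and observed for the minimal clonic seizure and automatistic behaviour.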

Mus musculus [25] = assay: Anticonvulsant activity in albino CF1 mouse assessed as protection against 6 Hz psychomotor seizure at 100 mg/kg, ip after 0.25 hr by minimal clonic seizure test; type: functional, organism-based; parameters: dose 100 mg/kg; in short: as §4
Mus musculus [26] = assay: Anticonvulsant activity in albino CF1 mouse assessed as protection against 6 Hz psychomotor seizure at 100 mg/kg, ip after 0.5 hr by minimal clonic seizure test; type: functional, organism-based; parameters: dose 100 mg/kg; in short: as §4
Mus musculus [27] = assay: Anticonvulsant activity in albino CF1 mouse assessed as protection against 6 Hz psychomotor seizure at 100 mg/kg, ip after 2 hrs by minimal clonic seizure test; type: functional, organism-based; parameters: dose 100 mg/kg; in short: as §4
Mus musculus [28] = assay: Anticonvulsant activity in albino CF1 mouse assessed as protection against 6 Hz psychomotor seizure at 100 mg/kg, ip after 4 hrs by minimal clonic seizure test; type: functional, organism-based; parameters: dose 100 mg/kg; in short: as §4
Mus musculus [29] = assay: […] activity in ip dosed albino CF1 mouse assessed as inhibition of phenylbenzoquinone-induced writhing administered after 30 mins prior challenge; type: functional
In short: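 Male Albino Swiss (CD-1) mice, 6-8 per dose. Compound given ip in 0.5% methylcellulose. 30 min later, 0.25 ml of 0.02% phenylbenzoquinone injected. After 5 min, writhes counted over 10 min. % effect = (vehicle mean − drug mean)/vehicle mean × 100. ED50 derived; Student's t-test.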

Mus musculus [30] = assay: Anesthetic activity in albino CF1 mouse assessed as latency in response to thermal stimuli administered as 1% solution, sc measured after 15 mins by modified tail immersion test; type: functional
In short: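 Male Albino Swiss (CD-1) mice, 6-8 per group, tested at 1% and 2% compound concentration. Tail distal 3 cm immersed in water at 50 ± 0.5 °C 15 min after treatment. Tail-withdrawal latency recorded with a 20 s cutoff. Value is % difference in latency vs vehicle-treated mice. Mean ± SEM, Student's t-test.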

Mus musculus [31] = assay: Anesthetic activity in […] assessed as latency in response to thermal stimuli administered as 2% solution, sc measured after 15 mins by modified tail immersion test; type: functional, albino CF1
Mus musculus [32] = assay: Analgesic activity in albino CF1 mouse assessed as inhibition of heat-induced paw licking or jumping behaviour administered after 30 mins prior heat challenge by hot plate method; type: functional
Mus musculus [33] = assay: Neurotoxicity in albino CF1 mouse assessed as minimal motor impairment at 30 mg/kg, ip after 0.5 hr by rotorod test; type: toxicity, organism-based; parameters: dose 30 mg/kg, route intraperitoneal; conditions: in vivo
In short: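 Male albino CF No. 1 mice, compound ip in saline or 0.5% methylcellulose. Rotarod: 1-inch knurled rod at 6 rpm. Toxicity is failure to stay on the rod for 1 min on three successive attempts. Expressed as toxic/tested.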

Mus musculus [34] = assay: Anticonvulsant activity in albino CF1 mouse assessed as protection against maximal electroshock-induced seizures at 30 mg/kg, ip after 0.5 hr; type: functional, organism-based; parameters: dose 30 mg/kg
In short: (§5)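 Male albino CF No. 1 mice, 18–25 g. Compound in saline or 0.5% methylcellulose, ip. Seizures elicited by 60-cycle alternating current maximal electroshock. Result expressed as animals protected/animals tested.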

Mus musculus [35] = assay: Anticonvulsant activity in albino CF1 mouse assessed as protection against maximal electroshock-induced seizures at 30 mg/kg, ip after 4 hrs; type: functional, organism-based; parameters: dose 30 mg/kg; in short: as §5
Mus musculus [36] = assay: Neurotoxicity in albino CF1 mouse assessed as minimal motor impairment at 30 mg/kg, ip after 4 hrs by rotorod test; type: toxicity, organism-based; parameters: dose 30 mg/kg, route intraperitoneal; conditions: in vivo; in short: as §1

SMILES	Activity (Mus musculus [1])	Activity (Mus musculus [3])	Activity (Mus musculus [4])	Activity (Mus musculus [7])	Activity (Mus musculus [8])	Activity (Mus musculus [13])	Activity (Mus musculus [14])	Activity (Mus musculus [15])	Activity (Mus musculus [16])	Activity (Mus musculus [17])	Activity (Mus musculus [18])	Activity (Mus musculus [21])	Activity (Mus musculus [22])	Activity (Mus musculus [24])	Activity (Mus musculus [25])	Activity (Mus musculus [26])	Activity (Mus musculus [27])	Activity (Mus musculus [28])	ED50 (Mus musculus [29])	Activity (Mus musculus [30])	further results
C/C(Nc1ccccc1)=C1\CCOC1=O	Non-toxic	Active	Non-toxic	inactive	inactive	inactive	Toxic	inactive	Non-toxic	inactive	Active	Non-toxic	Non-toxic								Activity (Rattus norvegicus [2]): inactive; Activity (Rattus norvegicus [5]): inactive; Activity (Rattus norvegicus [6]): Non-toxic; Activity (Rattus norvegicus [9]): inactive; Activity (Rattus norvegicus [10]): inactive; Activity (Rattus norvegicus [11]): Non-toxic; Activity (Rattus norvegicus [12]): Non-toxic; Activity (Rattus norvegicus [19]): inactive; Activity (Rattus norvegicus [20]): Non-toxic; Activity (Rattus norvegicus [23]): Non-toxic
NC(=O)c1ccccc1OC1CCOC1=O (racemic)	Non-toxic	inactive		inactive	inactive	inactive	Non-toxic			inactive		Non-toxic	Non-toxic	inactive	inactive	inactive	inactive	inactive	7.9 mg/kg		
COc1ccccc1N1CCN(C2CCOC2=O)CC1 (racemic)	Non-toxic	Active	Non-toxic	inactive	inactive	inactive	Toxic	inactive	Non-toxic	inactive	inactive	Non-toxic	Non-toxic						0.3 mg/kg	97%	Activity (Mus musculus [31]): 152%; ED50 (Mus musculus [32]): 0.7 mg/kg
COc1ccc(Cl)cc1N1CCN(C2CCOC2=O)CC1 (racemic)	Toxic	Active	Toxic	inactive	inactive	inactive	Toxic	inactive	Non-toxic	inactive	inactive	Toxic	Toxic						19 mg/kg	12%	Activity (Mus musculus [33]): Toxic; Activity (Mus musculus [34]): inactive; Activity (Mus musculus [35]): inactive; Activity (Mus musculus [31]): 29%; Activity (Mus musculus [36]): Non-toxic; ED50 (Mus musculus [32]): 28.1 mg/kg
Cl.O=C1OCCC1NC1CCCCC1 (racemic)	Non-toxic	inactive		inactive	inactive	inactive	Non-toxic			inactive		Non-toxic	Non-toxic	inactive	inactive	inactive	Active	inactive			Activity (Mus musculus [33]): Toxic; Activity (Mus musculus [34]): inactive; Activity (Mus musculus [35]): inactive
